Bioassay records as filed in PubChem BioAssay.
Platelet DG rel: modulates dense granule release in human platelets; human platelet-rich plasma, SFLLRN dense granule ATP release, luminescence; inhibition, %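 (compounds screened at 7.5 µM in platelet-rich plasma)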; 0.22% of 300,000 active;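 active means mean replicate score, as percent of positive control, at or above 50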
Thrombin inh: inhibitors of human thrombin; P00734; alpha-thrombin, Boc-VPR-AMC fluorogenic substrate cleavage; inhibition, % at 5 µM; 0.26% of 220,000 active;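 active means inhibition at or above 40%; inactive means inhibition below 40%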;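 further: 0% = enzyme with no compound and 100% = wells without enzyme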
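System: Human alpha-thrombin protein | Medium: pH 7.5 Tris (50 mM) with NaCl 150 mM, Tween 20 0.05% | Times: Enzyme reaction carried out at room temperature | Detection: AMC fluorescence, 355/460 nm | Evaluation: Percent inhibition scaled between no-compound controls and no-enzyme blanks | Benchmarks: Enzyme without compound as high, wells lacking enzyme as low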
Wee1 degr inh: blocks degradation of human Wee1 kinase; HeLa Luc-Wee1K328M stability, luciferase luminescence; 100% = proteasome inhibitor MG132 effect; reporter increase, % at 5 µM; 1.2% of 220,000 active; AID 1321;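 active means activation above the mean of all tested compounds plus 3 SD, set per screening run, cut at about 8.8% in these data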;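 further: cells exposed to compound for 20 h before luminescence read; 0% = DMSO alone and 100% = MG132 at 30 µM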
Target sequence (P30291 whole entry K328M): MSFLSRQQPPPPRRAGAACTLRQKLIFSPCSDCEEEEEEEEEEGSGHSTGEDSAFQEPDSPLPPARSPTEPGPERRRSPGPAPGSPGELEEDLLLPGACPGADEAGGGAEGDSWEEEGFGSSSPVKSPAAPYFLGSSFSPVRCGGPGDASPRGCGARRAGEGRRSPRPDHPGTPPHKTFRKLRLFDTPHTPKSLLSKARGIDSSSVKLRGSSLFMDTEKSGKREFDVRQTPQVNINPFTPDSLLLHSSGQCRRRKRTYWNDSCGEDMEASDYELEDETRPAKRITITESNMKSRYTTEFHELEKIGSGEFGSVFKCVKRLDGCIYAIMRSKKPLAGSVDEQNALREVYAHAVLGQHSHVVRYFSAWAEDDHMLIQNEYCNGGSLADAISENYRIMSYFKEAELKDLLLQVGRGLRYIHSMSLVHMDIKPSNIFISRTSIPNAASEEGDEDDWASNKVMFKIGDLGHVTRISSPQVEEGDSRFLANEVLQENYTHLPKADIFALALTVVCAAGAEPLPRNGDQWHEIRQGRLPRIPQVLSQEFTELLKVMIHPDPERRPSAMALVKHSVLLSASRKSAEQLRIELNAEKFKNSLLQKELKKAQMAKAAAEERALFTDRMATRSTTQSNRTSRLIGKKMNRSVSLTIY
KLK5 inh: blocks human kallikrein 5 protease activity; Q9Y337; recombinant hK5, fluorogenic AMC substrate cleavage; inhibition, % at 5 µM; 0.59% of 210,000 active; AID 873;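 active means inhibition of 40% or more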;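 further: 0% = enzyme controls without compound and 100% = no-enzyme blanks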
FXIIa inh: blocks human coagulation factor XIIa protease activity. P00748. purified FXIIa, Boc-QGR-AMC fluorogenic substrate, 2 h. inhibition, % at 5 µM. 0.3% of 220,000 active. AID 800; in the data active means inhibition above about 40%;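 further: 0% = enzyme with no compound and 100% = blank without enzyme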
FXIa inh: inhibitors of human coagulation factor XIa | P03951 | purified FXIa, Boc-Glu-Ala-Arg-AMC fluorogenic substrate | inhibition, % at 5 µM | 0.14% of 220,000 active;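 active means inhibition of at least 40%; inactive means inhibition below 40%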;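 further: fluorescence of freed AMC excited at 355 nm; 0% = enzyme without compound and 100% = no enzyme blank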
Wee1 degr conf: confirmation of human Wee1 degradation inhibitors. shares compounds with Wee1 degr inh. HeLa Luc-Wee1K328M degradation, luminescence; vehicle 0%, proteasome-blocked wells 100%. activation, % at 5 µM. 4% of 1,100 active. AID 1410; in the data active means activation above about 8.9%
An asterisk follows results filed as active; . = not tested or not shown. An excerpt weighted towards active compounds, which were near 1.8% of everything screened.

SMILES | Platelet DG rel | Thrombin inh | Wee1 degr inh | KLK5 inh | FXIIa inh | FXIa inh | Wee1 degr conf
Cc1ccc(/C=C/C(=O)c2ccc(O)cc2)cc1 | 7.9 | -3.4 | 16.7* | -4.4 | 9.4 | 4.5 | -0.4
O=C(NCCc1ccccc1)Nc1cccc(Cl)c1 | 8.0 | 0.9 | -3.3 | -3.5 | 24.4 | 2.6 | .
CCC(C)NCCOc1ccc(C)cc1[N+](=O)[O-] (stereo not drawn) | -17.1 | 40.7* | 25.1* | . | 23.4 | 12.0 | 0.4
COc1ccccc1CP(=O)(c1ccccc1)c1ccccc1 | -8.7 | -4.9 | 0.6 | -1.3 | 4.0 | -4.5 | .
CCCCNS(=O)(=O)c1ccc(NC(=O)Cc2ccccc2[N+](=O)[O-])cc1 | -1.1 | -10.8 | 14.0* | . | -0.9 | -6.0 | 0.9
CCOC(=O)CNC(=O)Nc1cccc(Cl)c1C | 1.0 | 3.2 | -0.5 | -23.4 | 10.2 | -0.4 | .
COc1ccc(C2=[N+]([O-])C(C)(C)N(O)C2C)cc1 (stereo not drawn) | -0.8 | 0.2 | -2.6 | -12.5 | 8.2 | -2.1 | .
CCOc1c(Br)cc(CNc2ncn[nH]2)cc1OC | -1.9 | -0.1 | -1.3 | -24.9 | 15.9 | 12.0 | .
Cc1cc(NC(=O)CSc2nnc(-c3c[nH]c4ccccc34)n2-c2ccc(F)cc2)no1 | . | -0.2 | -1.3 | 1.1 | 9.8 | 1.3 | .
Cc1cccc(-c2nsc(SCC(=O)NCc3ccco3)n2)c1 | 6.4 | 4.3 | -0.7 | -20.4 | 17.5 | 1.0 | .
COc1cc(C(=O)Nc2nnc(C3=COCCO3)o2)cc(OC)c1OC | 5.8 | . | . | . | . | . | .
COc1ccc(C(=O)N=C2SC3CS(=O)(=O)CC3N2c2ccc(N(C)C)cc2)cc1OC (stereo not drawn) | -0.4 | . | . | . | . | . | .
CCn1c2ccccc2c2cc(NC(=O)COC(=O)c3ccc(NC(=O)CC#N)cc3)ccc21 | 2.8 | . | . | . | . | . | .
O=C(Nc1ccc(F)cc1)C1CCN(c2nnnn2-c2ccccc2)CC1 | -1.9 | 3.9 | -0.2 | -14.4 | 15.4 | -4.7 | .
CS(=O)(=O)Nc1ccc(C(=O)Nc2ccc(S(=O)(=O)N3CCCC3)cc2)cc1 | 6.9 | -1.7 | 12.8* | 2.7 | 13.5 | -0.3 | 0.7
CC(C)[C@H](NC(=O)c1ccco1)C(=O)OCC(=O)N1CC(=O)Nc2ccccc21 | -3.8 | -7.7 | 14.0* | -5.3 | 7.2 | 5.5 | -0.6
COc1cccc(-c2cc(C(=O)N3CCN(c4ncccn4)CC3)c3ccccc3n2)c1 | 0.3 | -3.1 | 5.4 | 0.7 | -3.9 | 1.4 | .
Cc1cc(C)n2nc(C(=O)Nc3cccnc3)nc2n1 | 2.7 | -9.7 | 12.7* | -4.5 | 1.0 | -9.6 | -0.8
COc1ccc(Cc2nnc(N/N=C(\C)c3ccccc3)[nH]c2=O)cc1OC | 8.1 | -6.5 | 2.2 | -2.2 | -3.3 | -5.4 | .
COc1ccccc1CC(=O)Nc1ccc(-c2noc(COc3cccc(C)c3C)n2)cc1 | 3.2 | -2.9 | 11.1* | -16.8 | 13.3 | 7.5 | 5.5
Cc1ccc(S(=O)OCC(=O)Nc2cc(Cl)ccc2N2CCOCC2)cc1 (stereo not drawn) | 4.3 | 0.0 | 16.1* | -4.0 | 11.8 | 1.3 | 2.8
COc1ccc(NC2CCCN(C(=O)CSc3ccncc3)C2)cc1 (stereo not drawn) | 0.1 | . | . | . | . | . | .
COC(=O)c1ccccc1N=Nc1c(N)[nH][nH]c1=O | -0.7 | 1.3 | 17.9* | 3.4 | 10.0 | 4.0 | 1.0
COc1cccc(NC(=O)c2cccc(C)c2[N+](=O)[O-])c1 | 3.4 | -3.6 | 13.9* | 0.3 | 7.5 | -2.8 | 2.5
CCOC(=O)c1ccc(NC(=O)C(CC)(CC)C(=O)OCC)cc1 | -2.6 | 2.2 | 15.7* | 3.8 | 9.1 | 4.4 | -2.4
SMILES | Platelet DG rel | Thrombin inh | Wee1 degr inh | KLK5 inh | FXIIa inh | FXIa inh | Wee1 degr conf
Cc1ccc(/C=C/C(=O)NCCCc2ccccc2)cc1 | -3.0 | 7.8 | 18.6* | 5.2 | 4.4 | -0.1 | -1.3
COC(CNC(=O)c1coc2nc3ccccc3nc12)OC | -0.7 | -0.9 | 0.9 | -7.2 | 9.8 | -1.8 | .
CCc1cccc2c(C(=S)N3CCCC3)c[nH]c12 | 6.2 | -17.3 | 14.3* | 2.5 | 10.6 | -0.7 | 1.1
CCOc1ccccc1-n1nnnc1SCC(=O)OC | 6.0 | -11.9 | -3.1 | 1.2 | 11.5 | -5.2 | .
CCSc1nnc(NC(=O)CSC2=NN3CCCC(=O)N=C3S2)s1 | 1.7 | 1.1 | 17.1* | -5.6 | 6.7 | -0.4 | 1.9
CC(=O)Nc1ccc(C(=O)Nc2ccc3c(c2)OCCO3)cc1 | -3.9 | . | . | . | . | . | .
CNC(=O)COc1ncnc2scc(-c3ccc(F)cc3)c12 | 8.0 | 4.3 | 11.7* | -0.3 | 8.5 | 5.2 | 1.5
CCOC(=O)/C(N=Nc1c(Br)cc(Br)cc1Br)=C(\C)O | -8.8 | -1.4 | -0.5 | 3.9 | 13.8 | 0.9 | .
CC(NS(C)(=O)=O)C(c1cccs1)N1CCN(C)CC1 (stereo not drawn) | 8.0 | 0.0 | -0.3 | -14.1 | 6.9 | -3.0 | .
CCc1ccc(CN(C)CC(=O)Nc2ccc3c(c2)CCC3)cc1 | 0.2 | -4.8 | 0.4 | 4.0 | 8.3 | -10.1 | .
COc1ccc(CCN2CC(C(=O)N3CCCCCC3)CCC2=O)cc1 (stereo not drawn) | -1.9 | . | . | . | . | . | .
CCN(CC)CCSc1nc2ccccc2c(=S)n1-c1ccccc1 | -2.7 | -1.4 | 13.2* | 3.5 | 9.7 | 1.6 | 0.5
CC(C)Oc1ccc(C(=O)Nc2ccc(NC(=O)c3ccco3)c(Cl)c2)cc1 | -1.0 | -0.4 | 4.8 | -10.1 | 13.9 | -1.3 | .
COCCOc1cnn(-c2cc(Oc3ccc(C)cc3)ncn2)c(=O)c1Cl | -2.9 | 3.7 | 11.7* | 7.3 | 18.7 | 10.5 | 3.7
COC(=O)c1cccc(NS(=O)(=O)c2ccc(OC)cc2)c1C | 4.2 | 0.0 | 3.7 | -12.5 | 14.6 | 6.6 | .
CCN1CCN(C(=O)C2CCN(C(=O)c3cc4sccc4n3CC)CC2)CC1 | 0.4 | 4.2 | -2.0 | -9.5 | 26.8 | 21.6 | .
CN1/C(=C\C(=O)Nc2cccc(Cl)c2)C(C)(C)c2ccccc21 | -0.9 | 0.6 | 19.3* | -5.3 | 2.8 | -2.9 | -0.6
CN(CCc1ccccn1)C(=S)Nc1ccc(Cl)c(Cl)c1 | -4.1 | -4.3 | 15.1* | 1.5 | 5.6 | -2.0 | 2.9
Cc1ccnc(N/N=C/c2ccccc2)n1 | -13.3 | -12.1 | 17.1* | -3.4 | 6.8 | -1.2 | 3.1
O=C(/C=C/c1ccc(Cl)cc1)Nc1nccs1 | 7.5 | -2.6 | 13.0* | -0.1 | 6.8 | -2.0 | 0.0
CCOC(=O)c1ccc(NC(=S)Nc2cccc(N)n2)cc1 | -2.5 | 0.5 | 17.9* | -1.1 | 3.0 | 1.7 | 0.9
CSc1ccc(S(=O)(=O)Nc2ccc(S(=O)(=O)Nc3ccc(C)cc3)cc2)cc1 | 10.2 | -4.2 | 4.8 | -26.5 | 9.6 | -2.3 | .
